Source: ChEMBL document CHEMBL1148956, “New sesquiterpenes from Pluchea arabica” (J Nat Prod, 2004)
Converted amounts (≈) assume the structure as drawn. The source made the active and inactive calls. No cut-off for these calls is given here.

What was measured:
[1] = tested on: Staphylococcus aureus; experiment: Antimicrobial activity against Staphylococcus aureus ATCC 29213 by agar-dilution-streak method; type: functional
Method in brief: (§1)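 Screened with the agar-dilution-streak method. MIC was set by broth dilution following NCCLS. Compounds were dissolved in DMSO and diluted to graded concentrations in tryptone soy broth.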

[2] = tested on: Radical scavenging activity; experiment: Antioxidant activity assessed as DPPH free radical scavenging activity relative to control; type: functional
[3] = tested on: Escherichia coli; experiment: Antimicrobial activity against Escherichia coli ATCC 9637 up to 500 ug/ml by agar-dilution-streak method; type: functional, organism-based
[4] = tested on: Candida albicans; experiment: Antimicrobial activity against Candida albicans ATCC 10231 up to 500 ug/ml by agar-dilution-streak method; type: functional, organism-based; method in brief: as §1
[5] = tested on: Pseudomonas aeruginosa; experiment: Antimicrobial activity against Pseudomonas aeruginosa ATCC 27853 up to 500 ug/ml by agar-dilution-streak method; type: functional, organism-based; method in brief: as §1
[6] = tested on: Salmonella enterica; experiment: Antimicrobial activity against Salmonella choleraesuis ATCC 14028 up to 500 ug/ml by agar-dilution-streak method; type: functional, organism-based
Method in brief: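 Salmonella choleraesuis ATCC 14028 was tested by the agar-dilution-streak method, alongside S. aureus ATCC 29213, P. aeruginosa ATCC 27853, C. albicans ATCC 10231 and K. pneumoniae ATCC 10031. Test compounds were dissolved in DMSO.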

[7] = Toxicity against brine shrimp larvae; type: organism-based; settings: artemia, in vivo
[8] = tested on: Klebsiella pneumoniae; experiment: Antimicrobial activity against Klebsiella pneumoniae ATCC 10031 up to 500 ug/ml by agar-dilution-streak method; type: functional, organism-based; method in brief: as §1

Row | Structure (SMILES) | MIC [1] [µg/mL] | Activity [2] [%] | Activity [3] | Activity [4] | Activity [5] | Activity [6] | LC50 [7] [µg/mL] | Activity [8]
1 | C=C1C(CC2C[C@H](O)C=C2C)C(C)(C)C[C@H]1O (stereo partly specified) [GODOTOL A] | 250 (≈ 1060 µM) | < 10 | inactive | inactive | inactive | inactive | 290 (≈ 1230 µM) | inactive
2 | C=C1C[C@@H](O)C=C(C)C2C1CC[C@@H](O)C2(C)C (stereo partly specified) [GODOTOL B] | 500 (≈ 2120 µM) | < 10 | inactive | inactive | inactive | inactive | 540 (≈ 2280 µM) | inactive
